Source: ChEMBL document CHEMBL1122070, “Potential antitrypanosomal agents. 1,N2-Disubstituted 2-amino-5-hydroxy-4-methylnaphtho[1,2-d]thiazolium salts and related compounds” (1982)
Calls of active or inactive are those of the source. No cut-off for these calls is given here.

Legend:
Trypanosoma brucei [1] = assay: Minimum concentration producing complete lysis of all trypanosomes within 30 min at 37 degrees C in vitro; format: functional
Method in brief: (§1)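 T. brucei EATRO 110 bloodstream forms from infected rat or mouse blood, 1.5-2 × 10^7/mL in 1:1 phosphate-buffered saline-glucose and MEM, held on ice and used within 8 h. At 37 °C, turbidity was followed at 750 nm. Compound was added at 5–1000 μM final, with Me2SO ≤1% v/v. Phase microscopy scored lysis at 5, 10 and 30 min. MLC is the lowest concentration lysing all within 30 min. Near-MLC concentrations were repeated on 2–3 harvests.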

Mus musculus [2] = assay: Maximum tolerated (nonfatal) intraperitoneal dose tested in mice infected with Trypanosoma brucei.
Trypanosoma brucei [3] = assay: Minimum concentration producing complete lysis of all trypanosomes within 30 min at 37 degrees C in vitro in the presence of bovine serum albumin.; format: functional, organism-based
Method in brief: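 Trypanolysis of T. brucei EATRO 110 bloodstream forms (1.5-2 × 10^7/mL, 1:1 phosphate-buffered saline-glucose/MEM) with 0.3% bovine serum albumin added to the suspending medium, 37 °C. Compound was added at 5–1000 μM final with Me2SO ≤1% v/v. Turbidity was read at 750 nm and lysis checked microscopically at 5, 10 and 30 min. MLC is the lowest concentration giving complete lysis within 30 min.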

Mus musculus [4] = assay: Maximum tolerated (nonfatal) intraperitoneal dose tested in mice infected with Trypanosoma brucei.; format: functional
Method in brief: (§2)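 Female Swiss-Webster mice (20-25 g) infected ip with 5×10^4 T. brucei EATRO 110 in freshly drawn infected mouse blood diluted with minimum essential medium. Groups of five mice received compound ip 4-6 h post-infection, as a milled suspension in saline with 0.25% methylcellulose or as a saline solution. A dose was scored toxic if mean survival was <90% of untreated controls or deaths occurred within 72 h; the compound was then retested at a lower dose.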

Trypanosoma brucei [5] = assay: Minimum concentration producing complete lysis of all trypanosomes within 30 min at 37 degrees C in vitro; IA is Inactive at 5 uM; format: functional, organism-based; method in brief: as §1
Mus musculus [6] = assay: Maximum tolerated (nonfatal) intraperitoneal dose tested in mice infected with Trypanosoma brucei; format: functional; method in brief: as §2

SMILES | Min lytic concentration (Trypanosoma brucei [1]) | Max dose (Mus musculus [2]) | Concentration (Trypanosoma brucei [3]) | Max dose (Mus musculus [4]) | Min lytic concentration (Trypanosoma brucei [5]) | Max dose (Mus musculus [6])
Cc1c(O)c2ccccc2c2c1sc(Nc1ccccc1)[n+]2C.[Cl-] | 10 µM | 200 mg/kg | – | – | – | –
CCCCNc1sc2c(C)c(O)c3ccccc3c2[n+]1CCCC.[Cl-] | 10 µM | 400 mg/kg | 100 µM | – | – | –
CCNc1sc2c(C)c(O)c3ccccc3c2[n+]1CC.[Cl-] | 50 µM | 200 mg/kg | 200 µM | – | – | –
Cc1c(O)c2ccccc2c2c1sc(NCCCN1CCN(C)CC1)[n+]2C.Cl.[Cl-] | 100 µM | 100 mg/kg | 100 µM | – | – | –
Cc1c(O)c2ccccc2c2c1sc1[n+]2CCCN1.[Cl-] | >100 µM | 200 mg/kg | – | – | – | –
CCCCCCCCNc1sc2c(C)c(O)c3ccccc3c2[n+]1C.[Cl-] | 10 µM | 200 mg/kg | – | – | – | –
CNc1nc2c(s1)c(C)c(O)c1ccccc12.Cl | 30 µM | – | – | 100 mg/kg | – | –
Cc1c(O)c2ccccc2c2c1sc1[n+]2CCN1.[Cl-] | 30 µM | 200 mg/kg | – | – | – | –
C=CCNc1nc2c(s1)c(C)c(O)c1ccccc12.Cl | 20 µM | 200 mg/kg | – | – | – | –
C=CCNc1sc2c(C)c(O)c3ccccc3c2[n+]1CC=C.[Cl-] | 20 µM | 400 mg/kg | – | – | – | –
COc1ccc(Nc2nc3c(s2)c(C)c(O)c2ccccc23)cc1.Cl | 10 µM | – | – | 400 mg/kg | – | –
Cc1c(O)c2ccccc2c2c1sc(NCC(C)C)[n+]2CC(C)C.[Cl-] | 10 µM | 200 mg/kg | – | – | – | –
CC(=O)c1cccc(Nc2sc3c(C)c(O)c4ccccc4c3[n+]2C)c1 | – | 200 mg/kg | – | – | inactive | –
COCCNc1sc2c(C)c(O)c3ccccc3c2[n+]1C.[Cl-] | 50 µM | 50 mg/kg | – | – | – | –
Cc1c(O)c2ccccc2c2c1sc(Nc1ccccc1)[n+]2CCO.[Cl-] | >5 µM | 400 mg/kg | – | – | – | –
Cc1c(O)c2ccccc2c2c1sc(NCCc1ccccc1)[n+]2C.[Cl-] | 10 µM | 400 mg/kg | – | – | – | –
CCCCCCNc1sc2c(C)c(O)c3ccccc3c2[n+]1CCCCCC.[Cl-] | >10 µM | 200 mg/kg | – | – | – | –
Cc1c(O)c2ccccc2c2nc(Nc3ccccc3)sc12.Cl | 20 µM | 200 mg/kg | – | – | – | –
Cc1c(O)c2ccccc2c2c1sc(NCCCN(CCO)CCO)[n+]2C.[Cl-] | 100 µM | 50 mg/kg | 200 µM | – | – | –
CCCNc1sc2c(C)c(O)c3ccccc3c2[n+]1CCC.[Cl-] | 30 µM | 400 mg/kg | – | – | – | –
Cc1c(O)c2ccccc2c2nc(N)sc12.Cl | 100 µM | – | – | 50 mg/kg | – | –
CCCCNc1sc2c(C)c(O)c3ccccc3c2[n+]1C.[Cl-] | 10 µM | 200 mg/kg | – | – | – | –
Nc1nc(N)nc(Nc2ccc([As]3SCC(CO)S3)cc2)n1 (configuration not stated) [MELARSOPROL] | 100 µM | – | – | – | – | –
Cc1c(O)c2ccccc2c2c1sc(NC1CCCCC1)[n+]2CCO.[Cl-] | 20 µM | 400 mg/kg | – | – | – | –
Cl.Nc1nc2c(cc(O)c3ccccc32)s1 | >500 µM | – | – | – | – | 100 mg/kg
CNc1sc2c(C)c(O)c3ccccc3c2[n+]1C.[Cl-] | 100 µM | 50 mg/kg | – | – | – | –
Cc1c(O)c2ccccc2c2c1sc(NCCO)[n+]2C.[Cl-] | 100 µM | 100 mg/kg | – | – | – | –
